In the library only some 4.8% were active in any assay of this set; here they are far more common.
CHOP UPR activ – activators of apoptotic arm of unfolded protein response (CHOP); CHO-CHOP luciferase reporter, UPR activation, luminescence; percent of tunicamycin response over DMSO baseline; activation, % at 10 µM; actives 0.34% (n = 330,000); AID 449763;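 active means at 10 µM dose, activation of 40% or more, normalized to positive control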
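Dosing – one dose, 10 µM in 0.5% DMSO · System – CHO-CHOP cells, stable luciferase reporter of PERK-eIF2a-CHOP signalling · Input – 500 cells/well · Control set – tunicamycin 10 µg/mL final as positive, DMSO-only wells as negative · Timing – 6 h compound treatment, 37 °C · Measure – % activation vs tunicamycin · Technique – luminescence read with Steady-Glo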
SKKanGAS inh – SKKanGAS growth inhibition. S. pyogenes SKKanGAS, kanamycin growth, BacTiter-Glo, 6 h. inhibition, % at 7.5 µM. actives 1.3% (n = 300,000);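 active means mean replicate score, as percent of positive control median, at least 50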;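 further: strain carries kanamycin resistance gene driven by streptokinase promoter and grows in 40 µg/ml kanamycin; loss of luminescence reflects streptokinase promoter inhibition or plain growth inhibition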
CSC inhib – cancer stem cell inhibition; AID 2717; inhibition, % at 7.5 µM; cancer stem cell-like cells viability, luminescence; actives 1.1% (n = 300,000); in the data active means inhibition above about 75%; tested in HMLE shEcad cells
Beta apoptosis – beta cell apoptosis inhibition | AID 435005 | actives 0.8% (n = 300,000) | protection from apoptosis, % (concentration not given with the values) | INS-1E cytokine-induced death, ATP luminescence, 48 h; percent of positive-control rescue, neutral wells zero;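 active means Every replicate reaches about 75%, or at least half do and their mean reaches it too, limit read from the data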;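 further: higher means more ATP so stronger rescue from cytokine killing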
Mdm2 MdmX PPI – human Mdm2/MdmX binding inhibition | O15151+Q00987 | SaOS-2 split-luciferase Mdm2/MdmX complementation, luminescence | inhibition, % at 8 µM | actives 3% (n = 330,000) | AID 485346;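 active means inhibition of at least 50% at 8 µM in the primary screen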
Target sequence (O15151 whole entry, looked up): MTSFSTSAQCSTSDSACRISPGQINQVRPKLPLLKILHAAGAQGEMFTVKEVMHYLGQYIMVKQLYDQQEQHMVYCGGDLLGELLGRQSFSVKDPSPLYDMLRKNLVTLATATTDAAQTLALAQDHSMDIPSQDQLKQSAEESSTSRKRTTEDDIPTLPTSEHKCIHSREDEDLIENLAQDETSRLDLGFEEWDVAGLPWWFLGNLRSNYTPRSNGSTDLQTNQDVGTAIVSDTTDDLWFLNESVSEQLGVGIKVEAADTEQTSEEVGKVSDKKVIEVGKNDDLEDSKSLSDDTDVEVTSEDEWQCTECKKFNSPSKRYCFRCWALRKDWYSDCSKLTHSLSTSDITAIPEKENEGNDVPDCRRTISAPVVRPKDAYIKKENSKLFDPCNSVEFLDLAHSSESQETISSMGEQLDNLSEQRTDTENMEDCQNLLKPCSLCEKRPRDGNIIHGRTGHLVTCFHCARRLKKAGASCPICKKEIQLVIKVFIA
Target sequence (Q00987 whole entry, looked up): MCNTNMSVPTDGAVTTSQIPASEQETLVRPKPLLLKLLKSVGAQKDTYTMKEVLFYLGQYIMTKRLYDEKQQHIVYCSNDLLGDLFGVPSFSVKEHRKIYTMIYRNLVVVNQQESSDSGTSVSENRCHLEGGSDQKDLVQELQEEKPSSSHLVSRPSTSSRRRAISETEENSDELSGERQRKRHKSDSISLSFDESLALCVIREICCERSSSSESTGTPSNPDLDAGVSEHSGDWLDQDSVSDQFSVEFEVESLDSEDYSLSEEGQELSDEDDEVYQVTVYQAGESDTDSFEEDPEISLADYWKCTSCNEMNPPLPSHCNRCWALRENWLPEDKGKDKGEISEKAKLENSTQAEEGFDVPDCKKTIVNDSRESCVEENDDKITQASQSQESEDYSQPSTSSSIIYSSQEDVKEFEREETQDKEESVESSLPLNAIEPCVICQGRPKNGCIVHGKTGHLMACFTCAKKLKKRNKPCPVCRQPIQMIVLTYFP
UPR XBP1 act – adaptive UPR (XBP1) activation; CHO-XBP1 luciferase reporter, IRE1-XBP1 UPR activation, luminescence; percent of tunicamycin response, DMSO as zero; activation, % at 20 µM; actives 0.33% (n = 330,000); AID 463104;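 active means versus positive control, 20 µM dose yields 30% or more activation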
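Assay system: CHO-XBP1 luciferase reporter cells; Schedule: 6 h treatment, 37 °C; Detection: glow luminescence from Steady-Glo reagent; Benchmarks: high control tunicamycin 10 µg/mL final, low control DMSO vehicle only.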
Hits are given with their value; i = inactive; nt = no result given.

SMILES	CHOP UPR activ	SKKanGAS inh	CSC inhib	Beta apoptosis	Mdm2 MdmX PPI	UPR XBP1 act
O=C(Nc1ccc2c(c1)CN(Cc1ccc(CO)o1)CC2)c1ccc(C(F)(F)F)cc1	i	i	i	i	i	i
Cc1cccc(NC(=O)c2sc(C)nc2C)c1	i	i	i	i	i	i
Cc1cc(C)nc(N/N=C/c2ccccc2OCc2ccc(Br)cc2)n1	i	i	i	i	i	i
c1ccc(Nc2nc(N3CCCCC3)nc(N3CCCCC3)n2)cc1	i	84	i	i	i	i
COc1cc(/C=C/C(=O)OCC(=O)c2c(N)n(C)c(=O)n(C)c2=O)ccc1OCC#N	i	56	i	i	i	i
CCOc1ccccc1OCC(=O)Nc1ccc(N2CCOCC2)cc1N1CCOCC1	i	nt	nt	nt	i	i
O=C(CN(Cc1ccco1)Cc1ccco1)Nc1cc(S(=O)(=O)N2CCCCC2)ccc1Cl	i	nt	nt	101	i	i
Cc1ccc2c(c1)nnn2C1CCN(S(=O)(=O)c2ccc(C(=O)N3C(C)CCCC3C)cc2)CC1 (stereo not given)	i	i	i	106	i	i
CSCC[C@H](NC(=O)c1nn(C)c(=O)c2ccccc12)c1nc2ccccc2[nH]1	i	74	i	i	i	i
O=C(O)c1cn2c3c(ccc(Cl)c3c1=O)OCC2	i	i	i	i	i	i
CC1Sc2ccc(S(=O)(=O)N3CCC(C(=O)Nc4ccc(Cl)cc4)CC3)cc2NC1=O (stereo not given)	i	i	i	113	i	i
O=c1c2cn[nH]c2nc(SCc2ccccc2F)n1-c1ccc(Br)cc1	i	i	105	i	i	i
COc1ccc(CNC(=O)CN(Cc2ccccc2F)C(=O)c2csnn2)cc1	i	i	i	i	i	i
CC(C)(C)OC(=O)N1CCC2(CC1)Oc1ccc(F)cc1C(=O)C21CC(c2ccc(Cl)cc2)=NO1 (stereo not given)	i	i	i	i	i	i
C[C@]12CCC(O)CC1CCC1C2CC[C@]2(C)C(c3cc(C(F)(F)F)n[nH]3)CCC12 (stereo not given in full)	i	106	112	i	i	i
CC1(C)C[C@H]2C3=CCC4[C@@]5(C)CC[C@H](O)[C@@](C)(CO)C5CC[C@@]4(C)[C@]3(C)C[C@@H](O)[C@@]2(CO)[C@@H](O)[C@@H]1O (stereo not given in full)	i	nt	i	i	i	i
CCCC1=NN2C(=N)/C(=C\c3cc(C)n(-c4cc(C)cc(C)c4)c3C)C(=O)N=C2S1	i	72	i	i	i	i
CCOC(=O)/C=C/C(=O)Nc1cccc([N+](=O)[O-])c1	i	i	108	i	i	i
Cc1cc(C(=O)CCC(=O)N(C)CC(=O)Nc2ccc(OC(F)(F)F)cc2)c(C)s1	i	nt	nt	nt	i	i
COc1ccc(N=C2S/C(=C\c3ccc(OCC(=O)O)cc3)C(=O)N2CCc2c[nH]c3ccccc23)cc1	i	i	nt	nt	i	i
CN1CC(c2ccc(Cl)c(Cl)c2)[C@@]2(COc3ccccc3C2=O)[C@@]12C(=O)Nc1ccccc12 (stereo not given in full)	i	79.2	i	i	i	i
COc1ccc(Cl)cc1NC(=O)CN1C(=O)NC(Cc2c[nH]c3ccccc23)C1=O (stereo not given)	i	nt	i	i	i	i
CCn1c2ccccc2c2cc(NC(=O)CN(C)CC(=O)Nc3ccc(N4CCOCC4)cc3)ccc21	i	i	80	i	i	i
COc1ccc(NC(=O)CSc2cccc3cccnc23)c(OC)c1	i	i	i	i	i	i
CC(C)c1ccc(Nc2nnc(SCC(=O)Nc3ncc(S(=O)(=O)c4ccc([N+](=O)[O-])cc4)s3)s2)cc1	i	i	i	i	i	i
SMILES	CHOP UPR activ	SKKanGAS inh	CSC inhib	Beta apoptosis	Mdm2 MdmX PPI	UPR XBP1 act
Cc1ccc(OCCN2CCN(c3ncnc4sc(C)c(C)c34)CC2)cc1	i	i	i	114	i	i
Cc1nc(C(=O)O)cc2c1[nH]c1ccccc12	i	i	i	i	i	i
CC(c1ccccc1)N1C(=O)c2ccc(C(=O)Nc3ccc(Br)cc3C(=O)O)cc2C1=O (stereo not given)	i	53	i	i	i	i
Cc1cccc(OC(C)C(=O)Nc2nc(-c3ccncc3)cs2)c1 (stereo not given)	i	nt	nt	nt	i	i
CC(=O)OCC1=C(C(=O)O)N2C(=O)C(NC(=O)Cn3nc(C(F)F)c(Cl)c3C)C2SC1 (stereo not given)	i	109	i	i	i	i
CCOC(=O)c1cc(S(=O)(=O)N2CCC(C)CC2)cn1C	i	i	i	i	i	i
S=c1[nH]nc(COc2ccccc2)n1/N=C/c1c(Cl)cccc1Cl	i	i	nt	nt	i	i
CCCCC(CC(O)COCC(C)C)C(=O)NN (stereo not given)	i	i	i	i	i	i
COc1ccc(CCNC(=O)CCNC(=O)c2ccc([N+](=O)[O-])cc2)cc1	i	i	i	i	i	i
C=CCN1CCN(C(=O)CCc2ccccc2)CC1	i	i	i	i	i	i
Cc1nnc(SCC2=C(C(=O)O)N3C(=O)C(NC(=O)COc4ccc(F)cc4)C3SC2)s1 (stereo not given)	i	nt	i	i	i	i
Cc1ccc(Cn2c(=N)n(CC(=O)c3ccccc3)c3ccccc32)cc1	i	i	i	98	i	i
CCN(CC)c1ccc(/C=N/NC(=O)c2ccoc2C)c(O)c1	i	i	i	101	i	i
COC(=O)c1cc(O)cc(OC)c1C(=O)c1c(O)cc(C)cc1O	i	i	i	nt	i	i
C[C@H](CO)N1C[C@H](C)[C@@H](CN(C)S(C)(=O)=O)Oc2ccc(NC(=O)C3CC3)cc2C1=O	i	nt	nt	i	i	i
Cc1occc1C(=O)N(C)Cc1nc(-c2ccc(Cl)cc2)no1	i	i	i	i	i	i
CCCCc1c(C)nn(-c2nnc3c4ccccc4n(CC)c3n2)c1C	i	76	i	i	i	i
CC(C)[C@H](NC(=O)c1ccccc1)C(=O)NC1=NCCS1	i	nt	i	i	i	i
CCCCn1c(N)c(N(CCOC)C(=O)C(C)N2C(=O)c3ccccc3C2=O)c(=O)[nH]c1=O (stereo not given)	i	i	i	i	i	i
COc1ccc(Nc2nc(-c3cccs3)nc3ccccc23)cc1	i	i	78	i	i	i
COC(=O)c1ccc(OC)c(Cn2c(=O)n(C)c(=O)c3sccc32)c1	i	i	i	i	i	i
O=C(Cn1nnc2ccccc2c1=O)N[C@@H](Cc1ccccc1)C(=O)O	i	i	i	i	i	i
Cc1ccc(-c2c[n+](Cc3ccc(Cl)cc3)c3n2CCC3)cc1	i	i	i	108.6	i	i
CC1(C)CC(=O)C2=C(C1)NC1=C(C(=O)c3ccccc31)C2c1ccc(O)cc1 (stereo not given)	i	i	i	i	i	i
COc1ccc(COc2cc(-c3cccc(OC)c3)nc3ccc(NC(=O)c4ccc(N(C)C)cc4)cc23)cc1	i	i	80	i	i	i
Cc1cc(O)c(NC(=S)NC(=O)c2ccc(-c3ccc(Cl)cc3)o2)cc1C	i	92	i	i	i	i

Compound activity from PubChem.
